Results published in ChEMBL document CHEMBL1147211, “Synthetic N-pyridinyl(methyl)-indol-3-ylpropanamides as new potential immunosuppressive agents” (Eur J Med Chem, 2007).
Active and inactive are the calls of the source. The calls are words filed in the database; no cut-off is given here.

What was measured:
[1] = (§1) Antiproliferative activity against ConA-stimulated mouse splenocytes at 90 uM after 72 hrs by MTT assay; format: functional; details: Splenocyte
In short: (§2)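 Spleens pooled from two 8-week-old female C57BL/6 mice were homogenized in HBSS, and red cells were lysed with 20 mM Tris-HCl/140 mM NH4Cl. Cells were seeded at 1.5×10^5/well and stimulated with 1 ug/mL ConA plus compound in complete RPMI with 50 µM mercaptoethanol, at 37 °C and 5% CO2 for 72 h. Read-out was MTT for 4 h and OD at 570 nm, in sextuplicate. Inhibition was calculated as (OD control − OD treated)/OD control × 100.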

[2] = (§3) Antiproliferative activity against ConA-stimulated mouse splenocytes at 30 uM after 72 hrs by MTT assay; format: functional; details: Splenocyte; in short: as §2
Splenocyte [3] = test: as §1; format: functional; in short: as §2
Splenocyte [4] = test: as §3; format: functional; in short: as §2
Splenocyte [5] = test: Inhibition of mitogen dependent T cell proliferation in mouse splenocytes; format: functional, cell-based; in short: as §2
Mus musculus = test: Inhibition of DTH foot-pad swelling in orally dosed BALB/C mouse after 5 days; format: functional
In short: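 Female BALB/c mice, 8–9 weeks old and five per group, were primed i.v. with 5×10^6 SRBC in PBS. Compound in olive oil was given orally once daily for five days, from priming until challenge. On day 4, 3–4×10^8 SRBC were injected into the right hind footpad and PBS into the left. Footpad swelling difference was measured 24 h later, and inhibition was expressed relative to control mice.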

[6] = Antiproliferative activity against PHA-stimulated human peripheral blood lymphocytes assessed as [3H]thymidine uptake after 48 hrs; format: functional; details: PBL
In short: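 Human PBL from healthy donors were isolated by Ficoll-Hypaque and seeded at 1×10^5/well. They were stimulated with 0.3 µg/mL PHA plus compound (6.25–100 µM; DMSO stock diluted in complete RPMI) at 37 °C and 5% CO2 for 48 h. [3H]thymidine (1 µCi/well) was added for the last 6–8 h, and uptake was counted by beta counter, in sextuplicate. Values are mean ± SEM of three independent experiments.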

[7] = Cytotoxicity assessed as cell viability of ConA-stimulated mouse splenocytes at 100 uM after 48 hrs by MTT assay

SMILES	inhibition at 90 µM [1] [%]	inhibition at 30 µM [2] [%]	Activity (Splenocyte [3])	Activity (Splenocyte [4])	other results
O=C(CCc1cn(Cc2ccc(Cl)cc2)c2ccccc12)NCc1cccnc1	55	27			
O=C(CCc1c[nH]c2ccccc12)Nc1ccncc1			inactive	inactive	
Cc1cc(C)nc(NC(=O)CCc2cn(Cc3ccc(Cl)cc3)c3ccc(Cl)cc23)c1			inactive	inactive	
O=C(CCc1c[nH]c2ccccc12)NCc1cccnc1	38	38			
Cc1cc(C)nc(NC(=O)CCc2cn(Cc3ccc(Cl)cc3)c3ccccc23)c1			inactive	inactive	
Cc1cc(C)nc(NC(=O)CCc2c[nH]c3ccccc23)c1	76	22			
O=C(CCc1cn(Cc2ccc(Cl)cc2)c2ccc(Cl)cc12)NCc1cccnc1			inactive	inactive	
O=C(CCc1cn(Cc2ccccc2)c2ccccc12)Nc1ccncc1			inactive	inactive	
Cn1cc(CCC(=O)Nc2ccncc2)c2cc(Cl)ccc21			inactive	inactive	
Cn1cc(CCC(=O)NCc2cccnc2)c2cc(Cl)ccc21	37	22			
O=C(CCc1cn(Cc2ccccc2)c2ccccc12)NCc1cccnc1	38	20			
O=C(CCc1cn(Cc2ccc(Cl)cc2)c2ccccc12)Nc1ccncc1	87	19			IC50 (Splenocyte [5]): 17 µM; Inhibition (Mus musculus): 69%; IC50 [6]: 25 µM; Cell viability [7]: 95%
Cc1cc(C)nc(NC(=O)CCc2cn(Cc3ccccc3)c3ccccc23)c1			inactive	inactive	
